Measurements taken from ChEMBL document CHEMBL2385070, “Selective inhibition of bacterial and human topoisomerases by N-arylacyl O-sulfonated aminoglycoside derivatives” (ACS Med Chem Lett, 2013).
Active and inactive are the calls of the source. The rule behind the calls is not given here.

Key:
[1] = target: DNA topoisomerase 2-alpha (Homo sapiens) (UniProt P11388); assay: Inhibition of human DNA topoisomerase 2 at 200 uM relative to control
[2] = test system: Escherichia coli; assay: Inhibition of Escherichia coli DNA topoisomerase 4 at 200 uM relative to control
[3] = test system: Escherichia coli; assay: Inhibition of Escherichia coli DNA gyrase catalytic activity at 200 uM relative to control
How it was run: (§1)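 E. coli gyrase was incubated with relaxed DNA, either without compound or with compound at 200 μM; titrations also used 20, 50 and 100 μM. Gel lanes included a no-enzyme control and an enzyme-without-compound control, and supercoiling was scored from the lane pattern. In the summary table, + denotes greater than 95% inhibition.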

[4] = target: T1, DNA topoisomerase 1 (Homo sapiens) (UniProt P11387); assay: Inhibition of human DNA topoisomerase 1 at 200 uM relative to control
T1 sequence (whole entry): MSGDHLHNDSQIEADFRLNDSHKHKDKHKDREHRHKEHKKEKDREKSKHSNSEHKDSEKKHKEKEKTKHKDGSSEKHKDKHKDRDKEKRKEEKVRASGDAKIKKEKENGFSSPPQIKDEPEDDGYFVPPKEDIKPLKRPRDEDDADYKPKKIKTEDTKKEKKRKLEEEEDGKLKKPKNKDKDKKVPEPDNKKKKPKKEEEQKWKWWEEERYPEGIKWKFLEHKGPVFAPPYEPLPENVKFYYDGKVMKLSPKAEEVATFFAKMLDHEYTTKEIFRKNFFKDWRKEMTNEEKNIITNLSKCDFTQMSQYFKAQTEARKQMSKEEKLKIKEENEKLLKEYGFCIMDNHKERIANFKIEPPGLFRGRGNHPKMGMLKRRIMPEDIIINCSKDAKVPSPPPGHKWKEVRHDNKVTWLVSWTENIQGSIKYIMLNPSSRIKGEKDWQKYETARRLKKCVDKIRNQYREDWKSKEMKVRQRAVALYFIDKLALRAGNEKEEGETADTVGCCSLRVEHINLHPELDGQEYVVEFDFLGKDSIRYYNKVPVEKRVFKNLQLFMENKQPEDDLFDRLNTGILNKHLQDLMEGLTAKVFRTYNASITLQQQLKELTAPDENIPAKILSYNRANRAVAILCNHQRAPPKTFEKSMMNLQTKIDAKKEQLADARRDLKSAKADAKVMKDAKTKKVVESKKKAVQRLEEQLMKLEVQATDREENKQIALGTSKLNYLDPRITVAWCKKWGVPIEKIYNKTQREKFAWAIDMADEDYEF

[5] = test system: Escherichia coli; assay: Inhibition of Escherichia coli DNA topoisomerase 4 assessed as blockade of ciprofloxacin-induced pBR322 DNA cleavage at 200 uM after 10 mins by agarose gel electrophoresis
How it was run: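 E. coli Topo IV was incubated with plasmid DNA and ciprofloxacin with or without compound. Ciprofloxacin traps the enzyme–DNA ternary complex, and nicked and linear DNA products were scored on the gel against the supercoiled substrate.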

[6] = test system: Escherichia coli; assay: Inhibition of Escherichia coli DNA topoisomerase 4-mediated decatenation of kinetoplast DNA at 200 uM after 15 mins by agarose gel electrophoresis
[7] = test system: Escherichia coli; assay: Inhibition of Escherichia coli DNA topoisomerase 4-mediated relaxation of negatively supercoiled pBR322 DNA at 200 uM after 15 mins by agarose gel electrophoresis
[8] = test system: Escherichia coli; assay: Inhibition of Escherichia coli DNA gyrase-mediated supercoiling of relaxed I-DNA after 15 mins by agarose gel electrophoresis; how it was run: as §1

Chain of DNA topoisomerase 2-alpha (Homo sapiens) (P11388 whole entry): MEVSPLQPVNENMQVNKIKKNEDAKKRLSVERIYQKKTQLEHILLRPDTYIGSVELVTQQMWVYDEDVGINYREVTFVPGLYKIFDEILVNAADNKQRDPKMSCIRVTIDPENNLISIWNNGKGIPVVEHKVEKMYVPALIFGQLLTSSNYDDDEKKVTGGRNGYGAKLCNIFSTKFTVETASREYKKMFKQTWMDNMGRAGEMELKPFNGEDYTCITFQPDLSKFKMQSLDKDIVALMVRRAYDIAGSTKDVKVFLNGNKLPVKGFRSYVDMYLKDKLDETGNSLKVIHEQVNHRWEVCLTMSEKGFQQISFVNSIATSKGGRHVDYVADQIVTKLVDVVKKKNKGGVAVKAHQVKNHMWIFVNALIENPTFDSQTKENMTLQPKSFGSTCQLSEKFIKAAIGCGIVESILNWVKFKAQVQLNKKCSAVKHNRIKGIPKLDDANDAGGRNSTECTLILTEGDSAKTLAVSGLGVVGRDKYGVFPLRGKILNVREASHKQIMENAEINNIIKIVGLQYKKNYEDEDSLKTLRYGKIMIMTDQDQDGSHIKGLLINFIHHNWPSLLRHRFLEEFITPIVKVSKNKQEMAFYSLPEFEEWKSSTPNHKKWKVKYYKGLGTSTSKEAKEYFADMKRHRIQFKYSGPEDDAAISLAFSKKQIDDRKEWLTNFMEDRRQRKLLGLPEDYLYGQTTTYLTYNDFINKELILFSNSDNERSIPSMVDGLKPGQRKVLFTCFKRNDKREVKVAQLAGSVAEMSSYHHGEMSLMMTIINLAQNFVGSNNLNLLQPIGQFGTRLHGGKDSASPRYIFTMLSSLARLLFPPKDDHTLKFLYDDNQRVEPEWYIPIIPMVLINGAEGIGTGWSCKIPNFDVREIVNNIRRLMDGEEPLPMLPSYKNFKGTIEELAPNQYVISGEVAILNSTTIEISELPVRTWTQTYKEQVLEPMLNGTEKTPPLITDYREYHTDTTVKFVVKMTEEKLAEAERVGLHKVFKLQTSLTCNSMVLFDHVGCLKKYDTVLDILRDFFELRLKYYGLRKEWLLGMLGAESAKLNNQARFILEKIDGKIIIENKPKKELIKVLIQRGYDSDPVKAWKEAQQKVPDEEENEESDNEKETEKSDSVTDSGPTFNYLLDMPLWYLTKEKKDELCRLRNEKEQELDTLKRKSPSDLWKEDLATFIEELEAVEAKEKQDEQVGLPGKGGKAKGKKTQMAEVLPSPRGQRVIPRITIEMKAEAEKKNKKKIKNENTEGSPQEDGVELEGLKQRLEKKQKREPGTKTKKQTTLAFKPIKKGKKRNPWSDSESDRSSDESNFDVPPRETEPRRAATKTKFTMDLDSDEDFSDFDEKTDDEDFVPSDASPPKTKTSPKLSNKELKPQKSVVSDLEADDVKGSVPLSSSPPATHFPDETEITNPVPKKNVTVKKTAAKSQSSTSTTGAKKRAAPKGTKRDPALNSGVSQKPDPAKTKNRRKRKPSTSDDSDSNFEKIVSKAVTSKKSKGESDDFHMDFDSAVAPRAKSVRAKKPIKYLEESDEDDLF

| Compound | inhibition [1] | inhibition [2] | inhibition [3] | inhibition [4] | inhibition [5] | inhibition [6] | inhibition [7] | inhibition [8] |
| --- | --- | --- | --- | --- | --- | --- | --- | --- |
| O=C(Cc1ccccc1)NC[C@@H]1O[C@H](O[C@H]2[C@@H](O)[C@H](O[C@@H]3[C@@H](O)[C@H](NC(=O)Cc4ccccc4)C[C@H](NC(=O)Cc4ccccc4)[C@H]3O[C@H]3O[C@H](CNC(=O)Cc4ccccc4)[C@@H](O)[C@H](O)[C@H]3NC(=O)Cc3ccccc3)O[C@@H]2CO)[C@H](NC(=O)Cc2ccccc2)[C@@H](O)[C@@H]1O | inactive | inactive | inactive | inactive | – | – | – | – |
| O=C(NC[C@@H]1O[C@H](O[C@H]2[C@@H](OS(=O)(=O)O)[C@H](O[C@@H]3[C@@H](OS(=O)(=O)O)[C@H](NC(=O)OCc4ccccc4)C[C@H](NC(=O)OCc4ccccc4)[C@H]3O[C@H]3O[C@H](CNC(=O)OCc4ccccc4)[C@@H](OS(=O)(=O)O)[C@H](OS(=O)(=O)O)[C@H]3NC(=O)OCc3ccccc3)O[C@@H]2COS(=O)(=O)O)[C@H](NC(=O)OCc2ccccc2)[C@@H](OS(=O)(=O)O)[C@@H]1OS(=O)(=O)O)OCc1ccccc1 | – | – | – | – | Active | Active | Active | Dose-dependent effect |
| O=C(NC[C@H]1O[C@H](O[C@H]2[C@H](O)[C@@H](O[C@H]3O[C@H](CO)[C@@H](O)[C@H](NC(=O)c4ccccc4)[C@H]3O)[C@H](NC(=O)c3ccccc3)C[C@@H]2NC(=O)c2ccccc2)[C@H](O)[C@@H](O)[C@@H]1O)c1ccccc1 | inactive | inactive | inactive | inactive | – | – | – | – |
| O=C(Cc1ccccc1)NC[C@H]1O[C@H](O[C@H]2[C@H](O)[C@@H](O[C@H]3O[C@H](CO)[C@@H](O)[C@H](NC(=O)Cc4ccccc4)[C@H]3O)[C@H](NC(=O)Cc3ccccc3)C[C@@H]2NC(=O)Cc2ccccc2)[C@H](O)[C@@H](O)[C@@H]1O | inactive | inactive | inactive | inactive | – | – | – | – |
| CC(=O)NC[C@@H]1O[C@H](O[C@H]2[C@@H](O)[C@H](O[C@@H]3[C@@H](O)[C@H](NC(C)=O)C[C@H](NC(C)=O)[C@H]3O[C@H]3O[C@H](CNC(C)=O)[C@@H](O)[C@H](O)[C@H]3NC(C)=O)O[C@@H]2CO)[C@H](NC(C)=O)[C@@H](O)[C@@H]1O | inactive | inactive | inactive | inactive | – | – | – | – |

Other lines, results leading:

| inhibition [1] | inhibition [2] | inhibition [3] | inhibition [4] | inhibition [5] | inhibition [6] | inhibition [7] | inhibition [8] | Compound |
| --- | --- | --- | --- | --- | --- | --- | --- | --- |
| inactive | inactive | inactive | inactive | – | – | – | – | O=C(NC[C@@H]1O[C@H](O[C@H]2[C@@H](O)[C@H](O[C@@H]3[C@@H](O)[C@H](NC(=O)OCc4ccccc4)C[C@H](NC(=O)OCc4ccccc4)[C@H]3O[C@H]3O[C@H](CNC(=O)OCc4ccccc4)[C@@H](O)[C@H](O)[C@H]3NC(=O)OCc3ccccc3)O[C@@H]2CO)[C@H](NC(=O)OCc2ccccc2)[C@@H](O)[C@@H]1O)OCc1ccccc1 |
| inactive | inactive | inactive | inactive | – | – | – | – | CN(C(=O)OCc1ccccc1)[C@@H]1[C@@H](O[C@H]2O[C@H](CO)[C@@H](NC(=O)OCc3ccccc3)[C@H](O)[C@H]2O)O[C@H]2C[C@@H](NC(=O)OCc3ccccc3)[C@@H](O[C@H]3[C@H](O)[C@@H](O)[C@H](NC(=O)OCc4ccccc4)C[C@@H]3NC(=O)OCc3ccccc3)O[C@@H]2[C@@H]1O |
| – | – | – | – | Active | – | – | – | CN(C(=O)c1ccccc1)[C@@H]1[C@@H](O[C@H]2O[C@H](CO)[C@@H](NC(=O)c3ccccc3)[C@H](O)[C@H]2O)O[C@H]2C[C@@H](NC(=O)c3ccccc3)[C@@H](O[C@H]3[C@H](O)[C@@H](O)[C@H](NC(=O)c4ccccc4)C[C@@H]3NC(=O)c3ccccc3)O[C@@H]2[C@@H]1O |
| inactive | inactive | inactive | inactive | – | – | – | – | O=C(NC[C@H]1O[C@H](O[C@H]2[C@H](O)[C@@H](O[C@H]3O[C@H](CO)[C@@H](O)[C@H](NC(=O)OCc4ccccc4)[C@H]3O)[C@H](NC(=O)OCc3ccccc3)C[C@@H]2NC(=O)OCc2ccccc2)[C@H](O)[C@@H](O)[C@@H]1O)OCc1ccccc1 |
